# Bioassay records deposited in PubChem BioAssay by Johns Hopkins Ion Channel Center.
# This is a sample that favours compounds with a hit; in the whole collection about 3.1% have one here.
# KCNK9 block: human KCNK9 channel inhibition. HEK293 KCNK9, FluxOR thallium flux fluorescence; hits give low values. B-score at 10 µM. 310,000 tested, 1.2% active. Q9NPC2;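 active = ratio B-score over 3 SD below the library mean, with starting fluorescence within 5 SD of its mean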;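 also: negative B-score means less thallium flux so channel inhibition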
# KCNQ1 inh: human KCNQ1 channel inhibition; CHO-K1 KCNQ1, FluxOR thallium flux fluorescence; hits give high values; P51787; AID 2642; 310,000 tested, 1.3% active; B-score at 10 µM;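 active = compounds whose thallium flux B-score, printed positive for inhibition, exceeds three library SD while starting fluorescence stays within three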;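 also: channel opened by potassium depolarization with thallium stimulus after 20 min compound exposure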
# KCNK3 block: human KCNK3 channel inhibition, primary screen. AID 602410. B-score at 10 µM. 340,000 tested, 0.84% active. CHO-KCNK3 thallium flux, FluxOR fluorescence; hits give low values;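 active = B-score under library mean minus 4 SD, starting fluorescence ratio at most library mean plus 5 SD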;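 also: more negative B-score means stronger inhibition of thallium flux through KCNK3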
# KCNQ1 act: potentiates or activates the human KCNQ1 potassium channel | P51787 | CHO-K1 KCNQ1, thallium flux FluxOR fluorescence; hits give high values | B-score at 10 µM | 310,000 tested, 0.35% active;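 active = fluorescence ratio B-score, a plate-corrected score, at least three library SD, with initial intensity B-score within 5 SD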
#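 Schedule – 37 °C overnight plating, 90-min dark dye load, 20-min compound pretreatment · System – stable KCNQ1 CHO-K1 line · Probe or stimulus – thallium- and potassium-containing depolarizing buffer · Measured by – kinetic FluxOR fluorescence, 10 s baseline plus 110 s post-stimulus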
# hERG rescue: hERG (human) protection from proarrhythmic block | CHO-hERG, FluxOR thallium flux, dofetilide IC70 present | activation (rescue from dofetilide block), less the hit threshold, % at 10 µM | 310,000 tested, 0.51% active;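 active = activation above the mean of controls blocked by dofetilide plus 5 SD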;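 also: thallium influx through hERG after potassium depolarization seen as dye fluorescence rise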
# KCNQ1 inh valid: confirmation of human KCNQ1 potassium channel inhibitors. shares compounds with KCNQ1 inh. KCNQ1 cell line, FluxOR thallium flux fluorescence. inhibition, % at 10 µM. 1,600 tested, 93% active. AID 588353;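 active = primary screen active, with duplicate mean exceeding buffer control mean plus 3 SD of buffer wells, cut at about 28% in these data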;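 also: 0% = buffer control ratio and 100% = XE991 inhibitor control ratio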
# CHO Tl flux: activity in parental CHO cells lacking KCNQ1. AID 588366. fluorescence ratio (Tl flux) at 10 µM. shares compounds with KCNQ1 inh. parental CHO-K1, FluxOR thallium flux fluorescence ratio; hits give low values; zero means no signal rise above baseline. 1,600 tested, 21% active;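 active = mean of duplicate thallium-flux fluorescence ratios in parental host cells more than 5 SD below the buffer control mean, cut at about 0.38 in these data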;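 also: ratio is peak minus minimum fluorescence divided by baseline fluorescence; actives read low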
# KCNQ1 ephys val: human KCNQ1 inhibition validated by electrophysiology; shares compounds with KCNQ1 inh; KCNQ1-CHO cells, automated patch clamp current; calls only at 10 µM; 490 tested, 20% active; AID 624120;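 active = KCNQ1 current drop exceeding 3 SD of negative control wells, seen in both duplicate runs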;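 also: steady state current during a 2 s step from -80 to +40 mV; negative values mean current inhibition and positive values mean potentiation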
# KCNQ2 inh: rat KCNQ2 inhibition in KCNQ1 inhibitor specificity screen; shares compounds with KCNQ1 inh; 1,600 tested, 71% active; KCNQ2 cells, FluxOR thallium flux fluorescence; inhibition, % at 10 µM;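 active = mean percent inhibition of the KCNQ2 thallium signal more than 5 SD above the buffer-only control wells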;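 also: KCNQ2 expressed in CHO cells; 0% = buffer control wells and 100% = XE-991 inhibitor control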
# KCNQ1 KCNE1 spec: selectivity of KCNQ1 inhibitors: inhibition of human KCNQ1/KCNE1 channel | shares compounds with KCNQ1 inh | KCNQ1/KCNE1 cells, FluxOR thallium flux fluorescence | inhibition, % at 10 µM | 1,600 tested, 77% active | AID 652147;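 active = mean percent inhibition of duplicate wells above the buffer-only control mean plus 3 SD of those controls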;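 also: 0% = buffer only wells and 100% = XE-991 inhibitor control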
# KCNK3 inh conf: confirmation of human KCNK3 two-pore domain potassium channel inhibitors; 2,400 tested, 99% active; shares compounds with KCNK3 block; CHO-KCNK3 thallium flux, FluxOR fluorescence; 0% buffer, 100% carvedilol maximal block; ratio percent of control, % at 10 µM;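 active = ratio percent of control, averaged over triplicates, above buffer control mean plus 5 SD, cut at about 64% in these data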;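 also: ratio is the fluorescence rise from min to max over baseline after thallium stimulus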
# KCNK3 noninduced: activity in cells without induced KCNK3 expression. 2,400 tested, 40% active. shares compounds with KCNK3 block. thallium flux ratio (lower = more inhibition) at 10 µM. non-induced KCNK3 parental cells, FluxOR thallium flux; hits give low values. AID 651747;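 active = thallium flux ratio, averaged over three wells, more than 5 SD below the buffer control mean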;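 also: host cells are CHO cells without KCNK3 induction; ratio is peak minus trough fluorescence over baseline then normalized to buffer controls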
# Starred values were filed as active, the others as inactive; i = inactive; . = no result shown; + = active, no number.
SMILES,KCNK9 block,KCNQ1 inh,KCNK3 block,KCNQ1 act,hERG rescue,KCNQ1 inh valid,CHO Tl flux,KCNQ2 inh,KCNQ1 KCNE1 spec,KCNK3 inh conf,KCNK3 noninduced,others
NC(=O)COC(=O)c1ccc(Cl)c(S(=O)(=O)N(Cc2ccccc2)c2ccc(Cl)cc2)c1,i,i,i,i,-8.3,.,.,.,.,.,.,
COC1CCC2(C)C(=CCC3C4CC(O)CC4(C)CCC32)C1 (stereo not given),.,.,i,.,.,.,.,.,.,.,.,
O=c1c2c(nc(NCCO)n1CC1CCCCC1)-c1ccccc1CC21CCCC1,-7.4*,6*,-16.3*,i,3.5,91.0*,0.432,104.0%*,i,114.7*,0.158*,KCNQ1 ephys val=i
O=C(Nc1ccc(Br)cc1)Nc1ccccc1Cl,-6.65*,7*,-8.73*,i,-8.2,34.0*,0.519,i,i,86.0*,i,
COc1ccc(NC(=O)Nc2ccc(OC)cc2)cc1,i,i,i,i,-4.2,.,.,.,.,.,.,
CC(=O)c1cccc(NC(=O)Cn2cnc(S(=O)(=O)N3CCCC3)c2)c1,i,i,i,i,-5.1,.,.,.,.,.,.,
COc1cc(NC(=S)Nc2ccccn2)c(OC)cc1Cl,i,i,i,i,-8.0,.,.,.,.,.,.,
CC(C)(C)c1cc(C(=O)NCc2cc(F)cc3c2OCOC3)n(Cc2ccccc2)n1,-7.91*,9*,-12*,i,-11.1,134.0*,0.371*,101.3%*,197.5%*,135.3*,0.13*,
Fc1ccc(C2c3cccn3CCN2C(=S)Nc2cccc(F)c2)cc1 (stereo not given),-7.53*,9*,-10.2*,i,-16.0,118.5*,0.388,116.0%*,182.5%*,134.7*,0.151*,KCNQ1 ephys val=+
CC(C)COc1cccc(-c2cc(C(=O)N/N=C/c3ccncc3)c3ccccc3n2)c1,i,14*,-10.1*,i,-11.5,182.5*,0.298*,125.3%*,+,118.3*,0.0963*,
Cc1cc(OCC(=O)Nc2ccncc2)c(C)cc1Br,i,8*,-9.18*,i,-16.0,132.0*,0.491,108.0%*,43.5%*,122.3*,i,KCNQ1 ephys val=i
COc1cc(SC)ccc1C(=O)Nc1nccs1,i,i,i,i,-7.1,.,.,.,.,.,.,
COc1ccc(/C=C2\SC(=O)N(CC(=O)Nc3ccccc3O)C2=O)cc1OC,i,i,i,i,-9.2,.,.,.,.,.,.,
COC(=O)C1=C(C(=O)OC)[C@]2([C@H]3CCCCN[C@@H](Cc4ccccc4)C(=O)N3Cc3ccccc3)C=C[C@H]1O2,.,.,i,.,.,.,.,.,.,.,.,
Cc1cc2nc3n(c2cc1C)CC1CC(C(=O)NCc2cccc(C(F)(F)F)c2)N(C)C31 (stereo not given),i,i,i,i,-6.9,.,.,.,.,.,.,
Cc1ccccc1CNC(=O)c1ccc(CSCc2ccccc2)cc1,i,i,i,i,-8.4,.,.,.,.,.,.,
O=C(N/N=C/c1cc(Br)c(O)c(Br)c1)c1cc2c(ccc3ccccc32)o1,i,15*,-10.7*,i,-48.6,160.5*,0.316*,130.3%*,+,136.3*,0.093*,
COc1ccc2c(c1)c(CC(=O)Nc1ccc(C(C)=O)cc1)c(C)n2C(=O)c1ccc(Cl)cc1,i,i,i,i,-1.1,.,.,.,.,.,.,
COc1ccc(/C=C(\C#N)c2nc3ccccc3[nH]2)cc1O,i,i,i,i,-1.7,.,.,.,.,.,.,
Cc1cccc(-n2ncc3c(N4CCCC4)ncnc32)c1,i,i,i,i,-11.9,.,.,.,.,.,.,
CCOc1ccc(N(CC(=O)Nc2ccc(C)c(C)c2)S(=O)(=O)c2c(C)noc2C)cc1,i,7*,-9.69*,i,-4.7,95.5*,0.381,112.0%*,143.0%*,93.3*,i,KCNQ1 ephys val=i
Cc1ccc(C(C)C)cc1OCC(=O)NC1CCCCCCC1,i,9*,-9.98*,i,-7.9,115.5*,0.422,i,113.0%*,114.0*,i,KCNQ1 ephys val=i
COC(=O)c1nnn(-c2nc(N(C)C)nc(N(C)C)n2)c1C,i,i,i,i,-7.0,.,.,.,.,.,.,
O=CNC1(c2ccccc2)CCCCC1,.,.,i,.,.,.,.,.,.,.,.,
CCCNC(=S)N1CCN(c2nc(C)nc3sc4c(c23)CCCC4)CC1,i,8*,-9.54*,i,-12.7,111.5*,0.41,135.3%*,169.5%*,134.0*,0.136*,KCNQ1 ephys val=i
SMILES,KCNK9 block,KCNQ1 inh,KCNK3 block,KCNQ1 act,hERG rescue,KCNQ1 inh valid,CHO Tl flux,KCNQ2 inh,KCNQ1 KCNE1 spec,KCNK3 inh conf,KCNK3 noninduced,others
CC(C)OC(=O)NCCOC(=O)Nc1ccc(Cl)c(Cl)c1,-8.07*,10*,-10.9*,i,-22.8,80.0*,0.424,119.0%*,i,105.3*,i,
O=C1OC(c2ccc(Cl)cc2)/C(=C(/O)c2ccccc2)C1=O (stereo not given),i,i,i,i,-11.5,.,.,.,.,.,.,
CC(C)(C)c1ccc(OCC(=O)Nc2ccncc2)c(Br)c1,i,19*,-8.75*,i,-18.3,142.5*,0.421,i,73.5%*,137.7*,0.125*,KCNQ1 ephys val=i
COc1cccc(NC(=O)Nc2ccc3c(c2)N(C)C(=O)CS3)c1,i,6*,-11.4*,i,-28.3,114.5*,0.361*,114.0%*,+,119.0*,i,
Cc1ccc(NC(=S)NCc2ccccc2)cc1S(=O)(=O)N1CCCCC1,i,6*,-11.1*,i,-10.9,107.5*,0.523,62.3%*,i,116.3*,i,KCNQ1 ephys val=i
Cc1ccsc1C(=O)C1CCCN(Cc2cccn2-c2ccc(Cl)cn2)C1 (stereo not given),i,9*,-9.07*,i,-25.6,91.5*,0.43,71.7%*,57.5%*,127.3*,0.136*,KCNQ1 ephys val=+
